Measured values from ChEMBL document CHEMBL4311987, “Discovery of novel allosteric site and covalent inhibitors of FBPase with potent hypoglycemic effects” (Eur J Med Chem, 2019).

Assays:
[1] = molecular target: Fructose-1,6-bisphosphatase 1 (Homo sapiens, UniProt P09467, R255A); assay: Inhibition of human FBPase R254A mutant expressed in Escherichia coli BL21 (DE3) using FBP as substrate incubated for 5 mins by malachite green dye based spectrophotometry
Procedure, shortened: (§1)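 Recombinant human FBPase (wild type or point mutants) was expressed in E. coli BL21 (DE3), purified and stored in 50% glycerol at -20 °C. Reactions ran 5 min at 37 °C, and released phosphate was read by malachite green.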

Homo sapiens [2] = organism: Homo sapiens; assay: Selectivity index, ratio of IC50 for human FBPase C92S mutant expressed in Escherichia coli BL21 (DE3) to IC50 for human FBPase expressed in Escherichia coli BL21 (DE3)
Procedure, shortened: (§2)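 IC50 values for each FBPase point mutant and for wild-type human FBPase came from the same malachite-green assay. The index is mutant IC50 divided by wild-type IC50.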

Homo sapiens [3] = organism: Homo sapiens; assay: Selectivity index, ratio of IC50 for human FBPase C128S mutant expressed in Escherichia coli BL21 (DE3) to IC50 for human FBPase expressed in Escherichia coli BL21 (DE3); procedure, shortened: as §2
Homo sapiens [4] = organism: Homo sapiens; assay: Selectivity index, ratio of IC50 for human FBPase R254A mutant expressed in Escherichia coli BL21 (DE3) to IC50 for human FBPase expressed in Escherichia coli BL21 (DE3); procedure, shortened: as §2
[5] = molecular target: Fructose-1,6-bisphosphatase 1 (Homo sapiens, UniProt P09467, Y259A); assay: Inhibition of human FBPase Y258A mutant expressed in Escherichia coli BL21 (DE3) using FBP as substrate incubated for 5 mins by malachite green dye based spectrophotometry; procedure, shortened: as §1
Homo sapiens [6] = organism: Homo sapiens; assay: Selectivity index, ratio of IC50 for human FBPase C179S mutant expressed in Escherichia coli BL21 (DE3) to IC50 for human FBPase expressed in Escherichia coli BL21 (DE3); procedure, shortened: as §2
[7] = molecular target: Fructose-1,6-bisphosphatase 1 (Homo sapiens, UniProt P09467, C39S); assay: Inhibition of human FBPase C38S mutant expressed in Escherichia coli BL21 (DE3) using FBP as substrate incubated for 5 mins by malachite green dye based spectrophotometry; procedure, shortened: as §1
Homo sapiens [8] = organism: Homo sapiens; assay: Selectivity index, ratio of IC50 for human FBPase S124A mutant expressed in Escherichia coli BL21 (DE3) to IC50 for human FBPase expressed in Escherichia coli BL21 (DE3); procedure, shortened: as §2
Homo sapiens [9] = organism: Homo sapiens; assay: Selectivity index, ratio of IC50 for human FBPase R243A mutant expressed in Escherichia coli BL21 (DE3) to IC50 for human FBPase expressed in Escherichia coli BL21 (DE3); procedure, shortened: as §2
[10] = molecular target: Fructose-1,6-bisphosphatase 1 (Homo sapiens, UniProt P09467, S125A); assay: Inhibition of human FBPase S124A mutant expressed in Escherichia coli BL21 (DE3) using FBP as substrate incubated for 5 mins by malachite green dye based spectrophotometry; procedure, shortened: as §1
[11] = molecular target: Fructose-1,6-bisphosphatase 1 (Homo sapiens, UniProt P09467, C93S); assay: Inhibition of human FBPase C92S mutant expressed in Escherichia coli BL21 (DE3) using FBP as substrate incubated for 5 mins by malachite green dye based spectrophotometry; procedure, shortened: as §1
Homo sapiens [12] = organism: Homo sapiens; assay: Selectivity index, ratio of IC50 for human FBPase C183S mutant expressed in Escherichia coli BL21 (DE3) to IC50 for human FBPase expressed in Escherichia coli BL21 (DE3); procedure, shortened: as §2
[13] = molecular target: T1, Fructose-1,6-bisphosphatase 1 (Homo sapiens, UniProt P09467); assay: Inhibition of human FBPase expressed in Escherichia coli BL21 (DE3) using FBP as substrate incubated for 5 mins by malachite green dye based spectrophotometry
T1 sequence (P09467 whole entry): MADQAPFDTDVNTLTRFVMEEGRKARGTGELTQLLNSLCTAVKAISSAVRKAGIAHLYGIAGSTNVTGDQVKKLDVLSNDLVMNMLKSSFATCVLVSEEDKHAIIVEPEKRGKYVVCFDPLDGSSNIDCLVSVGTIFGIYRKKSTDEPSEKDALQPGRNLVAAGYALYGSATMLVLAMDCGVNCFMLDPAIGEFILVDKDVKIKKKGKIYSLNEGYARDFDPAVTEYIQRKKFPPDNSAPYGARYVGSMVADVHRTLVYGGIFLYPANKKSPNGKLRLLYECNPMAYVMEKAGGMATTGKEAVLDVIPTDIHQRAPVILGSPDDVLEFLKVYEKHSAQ

[14] = molecular target: Fructose-1,6-bisphosphatase 1 (Homo sapiens, UniProt P09467, C117S); assay: Inhibition of human FBPase C116S mutant expressed in Escherichia coli BL21 (DE3) using FBP as substrate incubated for 5 mins by malachite green dye based spectrophotometry; procedure, shortened: as §1
[15] = molecular target: Fructose-1,6-bisphosphatase 1 (Homo sapiens, UniProt P09467, C180S); assay: Inhibition of human FBPase C179S mutant expressed in Escherichia coli BL21 (DE3) using FBP as substrate incubated for 5 mins by malachite green dye based spectrophotometry; procedure, shortened: as §1
[16] = molecular target: Fructose-1,6-bisphosphatase 1 (Homo sapiens, UniProt P09467, C129S); assay: Inhibition of human FBPase C128S mutant expressed in Escherichia coli BL21 (DE3) using FBP as substrate incubated for 5 mins by malachite green dye based spectrophotometry; procedure, shortened: as §1
Homo sapiens [17] = organism: Homo sapiens; assay: Selectivity index, ratio of IC50 for human FBPase C281S mutant expressed in Escherichia coli BL21 (DE3) to IC50 for human FBPase expressed in Escherichia coli BL21 (DE3); procedure, shortened: as §2
Homo sapiens [18] = organism: Homo sapiens; assay: Selectivity index, ratio of IC50 for human FBPase C116S mutant expressed in Escherichia coli BL21 (DE3) to IC50 for human FBPase expressed in Escherichia coli BL21 (DE3); procedure, shortened: as §2
[19] = molecular target: Fructose-1,6-bisphosphatase 1 (Homo sapiens, UniProt P09467, C282S); assay: Inhibition of human FBPase C281S mutant expressed in Escherichia coli BL21 (DE3) using FBP as substrate incubated for 5 mins by malachite green dye based spectrophotometry; procedure, shortened: as §1
Homo sapiens [20] = organism: Homo sapiens; assay: Selectivity index, ratio of IC50 for human FBPase C38S mutant expressed in Escherichia coli BL21 (DE3) to IC50 for human FBPase expressed in Escherichia coli BL21 (DE3); procedure, shortened: as §2
[21] = molecular target: Fructose-1,6-bisphosphatase 1 (Homo sapiens, UniProt P09467, R244A); assay: Inhibition of human FBPase R243A mutant expressed in Escherichia coli BL21 (DE3) using FBP as substrate incubated for 5 mins by malachite green dye based spectrophotometry; procedure, shortened: as §1
[22] = molecular target: Fructose-1,6-bisphosphatase 1 (Homo sapiens, UniProt P09467, C184S); assay: Inhibition of human FBPase C183S mutant expressed in Escherichia coli BL21 (DE3) using FBP as substrate incubated for 5 mins by malachite green dye based spectrophotometry; procedure, shortened: as §1
Homo sapiens [23] = organism: Homo sapiens; assay: Selectivity index, ratio of IC50 for human FBPase N125A mutant expressed in Escherichia coli BL21 (DE3) to IC50 for human FBPase expressed in Escherichia coli BL21 (DE3); procedure, shortened: as §2
[24] = molecular target: Fructose-1,6-bisphosphatase 1 (Homo sapiens, UniProt P09467, N126A); assay: Inhibition of human FBPase N125A mutant expressed in Escherichia coli BL21 (DE3) using FBP as substrate incubated for 5 mins by malachite green dye based spectrophotometry; procedure, shortened: as §1
Sequence of Fructose-1,6-bisphosphatase 1 (Homo sapiens, UniProt P09467, N126A) (P09467 2-338 N126A limits assumed): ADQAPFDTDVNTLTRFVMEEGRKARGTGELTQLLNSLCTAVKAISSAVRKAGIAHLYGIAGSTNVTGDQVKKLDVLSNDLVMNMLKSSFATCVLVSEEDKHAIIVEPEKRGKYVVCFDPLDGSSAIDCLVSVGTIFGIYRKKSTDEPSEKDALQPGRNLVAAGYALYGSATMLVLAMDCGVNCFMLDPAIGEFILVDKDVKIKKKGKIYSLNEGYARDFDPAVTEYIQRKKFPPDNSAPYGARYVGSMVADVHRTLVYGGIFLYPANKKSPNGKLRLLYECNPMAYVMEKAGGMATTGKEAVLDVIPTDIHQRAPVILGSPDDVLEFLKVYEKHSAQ

Sequence of Fructose-1,6-bisphosphatase 1 (Homo sapiens, UniProt P09467, S125A) (P09467 2-338 S125A limits assumed): as the sequence (P09467 2-338 N126A limits assumed) above, with S124A, A125N counted along it
Sequence of Fructose-1,6-bisphosphatase 1 (Homo sapiens, UniProt P09467, C180S) (P09467 2-338 C180S limits assumed): as the sequence (P09467 2-338 N126A limits assumed) above, with A125N, C179S counted along it
Sequence of Fructose-1,6-bisphosphatase 1 (Homo sapiens, UniProt P09467, C129S) (P09467 2-338 C129S limits assumed): as the sequence (P09467 2-338 N126A limits assumed) above, with A125N, C128S counted along it
Sequence of Fructose-1,6-bisphosphatase 1 (Homo sapiens, UniProt P09467, Y259A) (P09467 2-338 Y259A limits assumed): as the sequence (P09467 2-338 N126A limits assumed) above, with A125N, Y258A counted along it
Sequence of Fructose-1,6-bisphosphatase 1 (Homo sapiens, UniProt P09467, C282S) (P09467 2-338 C282S limits assumed): as the sequence (P09467 2-338 N126A limits assumed) above, with A125N, C281S counted along it
Sequence of Fructose-1,6-bisphosphatase 1 (Homo sapiens, UniProt P09467, C117S) (P09467 2-338 C117S limits assumed): as the sequence (P09467 2-338 N126A limits assumed) above, with C116S, A125N counted along it
Sequence of Fructose-1,6-bisphosphatase 1 (Homo sapiens, UniProt P09467, R255A) (P09467 2-338 R255A limits assumed): as the sequence (P09467 2-338 N126A limits assumed) above, with A125N, R254A counted along it
Sequence of Fructose-1,6-bisphosphatase 1 (Homo sapiens, UniProt P09467, R244A) (P09467 2-338 R244A limits assumed): as the sequence (P09467 2-338 N126A limits assumed) above, with A125N, R243A counted along it
Sequence of Fructose-1,6-bisphosphatase 1 (Homo sapiens, UniProt P09467, C39S) (P09467 2-338 C39S limits assumed): as the sequence (P09467 2-338 N126A limits assumed) above, with C38S, A125N counted along it
Sequence of Fructose-1,6-bisphosphatase 1 (Homo sapiens, UniProt P09467, C93S) (P09467 2-338 C93S limits assumed): as the sequence (P09467 2-338 N126A limits assumed) above, with C92S, A125N counted along it
Sequence of Fructose-1,6-bisphosphatase 1 (Homo sapiens, UniProt P09467, C184S) (P09467 2-338 C184S limits assumed): as the sequence (P09467 2-338 N126A limits assumed) above, with A125N, C183S counted along it

Compound	IC50 [1]	Ratio IC50 (Homo sapiens [2])	Ratio IC50 (Homo sapiens [3])	Ratio IC50 (Homo sapiens [4])	IC50 [5]	Ratio IC50 (Homo sapiens [6])	IC50 [7]	Ratio IC50 (Homo sapiens [8])	Ratio IC50 (Homo sapiens [9])	IC50 [10]	IC50 [11]	Ratio IC50 (Homo sapiens [12])	IC50 [13]	IC50 [14]	IC50 [15]	IC50 [16]	Ratio IC50 (Homo sapiens [17])	Ratio IC50 (Homo sapiens [18])	IC50 [19]	Ratio IC50 (Homo sapiens [20])	other results
O=[N+]([O-])/C=C/c1cccc(F)c1	8400 nM	1.9	> 1010	26	19000 nM	2.8	1200 nM	37.8	6.9	12000 nM	620 nM	2.8	320 nM	1100 nM	890 nM	> 350000 nM	7.2	3.4	2300 nM	3.8	IC50 [21]: 2200 nM; IC50 [22]: 920 nM; Ratio IC50 (Homo sapiens [23]): > 625; IC50 [24]: > 200000 nM
CCOC(=O)C(C)(C)Oc1ccc(F)c(/C=C/[N+](=O)[O-])c1	12000 nM	1	> 820	20	2900 nM	5.9	660 nM	39	28	24000 nM	640 nM	1.6	610 nM	960 nM	3600 nM	> 500000 nM	1.5	1.6	1300 nM	1	IC50 [21]: 17000 nM; IC50 [22]: 970 nM; Ratio IC50 (Homo sapiens [23]): 492; IC50 [24]: > 300000 nM
N#Cc1ccc(/C=C/[N+](=O)[O-])cc1	3600 nM	0.97	> 1000	10	1500 nM	1.2	490 nM	3.8	1.9	1400 nM	340 nM	1.2	360 nM	330 nM	430 nM	> 350000 nM	1.7	0.94	610 nM	1.4	IC50 [21]: 680 nM; IC50 [22]: 440 nM; Ratio IC50 (Homo sapiens [23]): > 556; IC50 [24]: > 200000 nM
